In series [1] the test system is Mus musculus. The series can be described thus: Emetogenic potential in surrogate emesis CD1 mouse model assessed as effect on xyclacine/ketamine-induced loss of righting reflex at 1 mg/kg, sc. More on the design: dose 1 mg/kg, route subcutaneous. The format is ADME, organism-based. To be noted: in vivo. An outline of the steps: (§1)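 Male CD1 mice (25–30 g) anesthetized ip with xylazine 10 mg/kg plus ketamine 100 mg/kg. Test agent or vehicle given sc 15 min later in 60% PEG/saline (0.1 mL/10 g). Duration of anesthesia is timed to return of righting reflex. Mean ± SEM, n = 10–19 per group, ANOVA with Dunnett post hoc test.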

The target of series [2] is T1, High affinity 3',5'-cyclic-AMP phosphodiesterase 7A (Homo sapiens, UniProt Q13946). Description: Inhibition of human recombinant PDE7A1 assessed as inhibition of hydrolysis of [3H]cAMP at 10 uM after 20 mins by scintillation proximity assay. An outline of the steps:
(§2)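 Scintillation proximity assay with human recombinant enzyme: PDE7A1 0.02 U, PDE3A 0.02 U, PDE7B 0.5 U, PDE8A 0.5 U. Enzyme incubated with 5 nCi [3H]cAMP and inhibitor in kit buffer for 20 min at 30 °C. SPA beads added and shaken 1 h at room temperature, settled 30 min, radioactivity counted.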

Series [3] concerns the target cGMP-inhibited 3',5'-cyclic phosphodiesterase 3A (Homo sapiens) (UniProt Q14432). The series can be described thus: Inhibition of human recombinant PDE3A assessed as inhibition of hydrolysis of [3H]cAMP at 10 uM after 20 mins by scintillation proximity assay. An outline of the steps:
as §2
(Scintillation proximity formats need no separation of bound from free tracer.)

In series [4] the test system is Mus musculus. Description: Emetogenic potential in surrogate emesis CD1 mouse model assessed as effect on xyclacine/ketamine-induced loss of righting reflex at 1 mg/kg, sc. Conditions: in vivo.
Series [5] concerns the target T2, 3',5'-cyclic-AMP phosphodiesterase 7B (Homo sapiens, UniProt Q9NP56). Description: Inhibition of human recombinant PDE7B assessed as inhibition of hydrolysis of [3H]cAMP after 20 mins by scintillation proximity assay. An outline of the steps:
as §2

For series [6], the system named is SH-SY5Y. The series can be described thus: Cytoprotective activity against 6-OHDA-induced death of human SH-SY5Y cells pretreated for 1 hr at 10 uM measured 16 hrs post 6-OHDA challenge by MTT assay. The format is functional, cell-based. An outline of the steps:
(§3)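 Human neuroblastoma SH-SY5Y grown in F12/EMEM with 2 mM glutamine, 1% nonessential amino acids and 15% FBS at 37 °C, 5% CO2. Semiconfluent cells pretreated 1 h with compound, then 6-OHDA (35 μM) added for 16 h. Viability by MTT (0.5 mg/mL, 4 h), SDS/HCl solubilisation, absorbance 595 nm. Mean ± SD of three experiments.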

For series [7], the target named is T2, 3',5'-cyclic-AMP phosphodiesterase 7B. Description: Inhibition of human recombinant PDE7B assessed as inhibition of hydrolysis of [3H]cAMP at 10 uM after 20 mins by scintillation proximity assay. An outline of the steps:
as §2

Series [8] addresses T3, 3',5'-cyclic-AMP phosphodiesterase 4B (Homo sapiens, UniProt Q07343). Description: Inhibition of human recombinant PDE4B2 assessed after 60 mins by IMAP fluorescence polarization assay. In general terms: Polarisation of emitted light reports the rotation of a fluorescent probe.
Series [9] deals with T4, 3',5'-cyclic-AMP phosphodiesterase 4D (Homo sapiens, UniProt Q08499). The series can be described thus: Inhibition of human recombinant PDE4D3 assessed at 10 uM after 60 mins by IMAP fluorescence polarization assay.
The target in series [10] is T4, 3',5'-cyclic-AMP phosphodiesterase 4D. The series can be described thus: Inhibition of human recombinant PDE4D3 assessed after 60 mins by IMAP fluorescence polarization assay.
Series [11] concerns Astrocyte. The series can be described thus: Inhibition of LPS-induced NO production in rat astrocytes treated for 1 hr at 10 uM before LPS challenge measured after 24 hrs by Griess assay. The format is functional, cell-based. An outline of the steps:
(§4)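 After 2 days, cells were pretreated with compound (10 μM), then LPS (10 μg/mL) was added for 24 h. Nitrite in the supernatant was measured by Griess reagent (15 min, room temperature, absorbance 492/540 nm). Mean ± SD of three experiments.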
For orientation: The Griess reaction detects nitrite, a stable product of nitric oxide.

For series [12], the target named is T1, High affinity 3',5'-cyclic-AMP phosphodiesterase 7A. The series can be described thus: Inhibition of human recombinant PDE7A1 assessed as inhibition of hydrolysis of [3H]cAMP after 20 mins by scintillation proximity assay. An outline of the steps: as §2
Series [13] deals with T3, 3',5'-cyclic-AMP phosphodiesterase 4B. Description: Inhibition of human recombinant PDE4B2 assessed at 10 uM after 60 mins by IMAP fluorescence polarization assay.
The test system of another series is Microglia. Description: Inhibition of LPS-induced NO production in rat microglia treated for 1 hr at 10 uM before LPS challenge measured after 24 hrs by Griess assay. The format is functional. An outline of the steps:
as §4

Series [14] deals with Mus musculus. The series can be described thus: Emetogenic potential in surrogate emesis CD1 mouse model assessed as effect on xyclacine/ketamine-induced loss of righting reflex at 0.1 to 10 mg/kg, sc. Type of series: ADME, organism-based. More on the design: dose 0.1-10 mg/kg, route subcutaneous. Conditions: in vivo.
The target of series [15] is T5, Phosphodiesterase 7 (Homo sapiens, UniProt Q13946+Q9NP56). Description: Inhibition of PDE7 (unknown origin). The format is protein assay.
For series [16], the system named is Astrocyte. Description: Inhibition of LPS-induced NO production in rat astrocytes. Type of series: functional, cell-based.
Series [17] has as its system Mus musculus. Description: Emetogenic potential in surrogate emesis CD1 mouse model assessed as effect on xyclacine/ketamine-induced loss of righting reflex at 2.5 to 10 mg/kg, sc. The format is ADME, organism-based. More on the design: dose 2.5-10 mg/kg, route subcutaneous. To be noted: in vivo. An outline of the steps: as §1
For series [18], the system named is SH-SY5Y. The series can be described thus: Cytoprotective activity against 6-OHDA-induced death of human SH-SY5Y cells pretreated for 1 hr at 30 uM measured 16 hrs post 6-OHDA challenge by MTT assay. Type of series: functional, cell-based. To be noted: 10 uM, in the assay text read “10 uM” for “30 uM”. An outline of the steps: as §3
Series [19] addresses cAMP and cAMP-inhibited cGMP 3',5'-cyclic phosphodiesterase 10A (Homo sapiens) (UniProt Q9Y233). The series can be described thus: Inhibition of human recombinant PDE10A assessed at 10 uM after 20 mins by scintillation proximity assay.
Series [20] addresses High affinity cAMP-specific and IBMX-insensitive 3',5'-cyclic phosphodiesterase 8A (Homo sapiens) (UniProt O60658). Description: Inhibition of PDE8A (unknown origin) at 10 uM. An outline of the steps:
as §2

In series [21] the target is High affinity cGMP-specific 3',5'-cyclic phosphodiesterase 9A (Homo sapiens) (UniProt O76083). The series can be described thus: Inhibition of human recombinant PDE9A assessed at 10 uM after 60 mins by IMAP fluorescence polarization assay. An outline of the steps: (§5)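 Fluorescence polarization IMAP assay. PDE1 at 2 U and PDE9 at 0.05 U, incubated with 1 nM fluorescein-cAMP (or fluorescein-cGMP for PDE5) plus inhibitor for 60 min at ambient temperature. Stopped with IMAP binding reagent, stood 1 h, FP ratio read. IC50 from a sigmoidal fit of FP versus log concentration. Means ± SD of two experiments with duplicates.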

Series [22] deals with cGMP-specific 3',5'-cyclic phosphodiesterase (Homo sapiens) (UniProt O76074). Description: Inhibition of human recombinant PDE5A assessed at 10 uM after 60 mins by IMAP fluorescence polarization assay. An outline of the steps:
as §5

The target of series [23] is Dual specificity calcium/calmodulin-dependent 3',5'-cyclic nucleotide phosphodiesterase 1A (Homo sapiens) (UniProt P54750). Description: Inhibition of human recombinant PDE1A assessed at 10 uM after 60 mins by IMAP fluorescence polarization assay. An outline of the steps:
as §5

For series [24], the target named is T5, Phosphodiesterase 7. Description: Inhibition of PDE7 in human SH-SY5Y cells assessed as increase in CREB phosphorylation at 10 uM by Western blot analysis.
Series [25] relates to Mus musculus. The series can be described thus: Emetogenic potential in surrogate emesis CD1 mouse model assessed as effect on xyclacine/ketamine-induced loss of righting reflex at 5 mg/kg, sc. Type of series: ADME, organism-based. More on the design: dose 5 mg/kg, route subcutaneous. To be noted: in vivo. An outline of the steps: as §1

Structures are written as SMILES. Calls of active or inactive are those of the source. No cut-off for these calls is given here.

T1 sequence (Q13946 whole entry): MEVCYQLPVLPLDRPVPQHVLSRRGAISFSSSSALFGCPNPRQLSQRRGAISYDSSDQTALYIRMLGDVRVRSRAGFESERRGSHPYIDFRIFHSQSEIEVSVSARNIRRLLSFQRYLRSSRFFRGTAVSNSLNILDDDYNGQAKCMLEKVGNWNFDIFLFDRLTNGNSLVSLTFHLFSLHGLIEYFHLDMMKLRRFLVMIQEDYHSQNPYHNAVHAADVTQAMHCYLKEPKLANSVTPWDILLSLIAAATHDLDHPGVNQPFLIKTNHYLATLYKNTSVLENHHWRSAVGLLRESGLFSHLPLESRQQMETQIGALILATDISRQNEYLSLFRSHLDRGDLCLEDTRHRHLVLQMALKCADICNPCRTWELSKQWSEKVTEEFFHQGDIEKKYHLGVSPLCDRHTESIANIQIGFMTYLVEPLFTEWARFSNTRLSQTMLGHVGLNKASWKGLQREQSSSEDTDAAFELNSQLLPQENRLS
T2 sequence (Q9NP56 whole entry): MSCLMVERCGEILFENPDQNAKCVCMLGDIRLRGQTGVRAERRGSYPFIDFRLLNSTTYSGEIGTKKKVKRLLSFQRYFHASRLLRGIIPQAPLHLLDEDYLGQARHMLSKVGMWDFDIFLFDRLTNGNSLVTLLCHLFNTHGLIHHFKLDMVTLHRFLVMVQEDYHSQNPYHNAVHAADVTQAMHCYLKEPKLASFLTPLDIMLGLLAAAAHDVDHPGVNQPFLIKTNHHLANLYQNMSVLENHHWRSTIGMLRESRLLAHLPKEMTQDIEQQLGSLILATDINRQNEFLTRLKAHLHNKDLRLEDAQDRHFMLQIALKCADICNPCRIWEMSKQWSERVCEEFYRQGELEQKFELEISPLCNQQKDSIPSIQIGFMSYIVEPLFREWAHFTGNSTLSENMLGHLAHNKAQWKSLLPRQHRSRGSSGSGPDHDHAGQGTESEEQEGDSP
T3 sequence (Q07343 whole entry): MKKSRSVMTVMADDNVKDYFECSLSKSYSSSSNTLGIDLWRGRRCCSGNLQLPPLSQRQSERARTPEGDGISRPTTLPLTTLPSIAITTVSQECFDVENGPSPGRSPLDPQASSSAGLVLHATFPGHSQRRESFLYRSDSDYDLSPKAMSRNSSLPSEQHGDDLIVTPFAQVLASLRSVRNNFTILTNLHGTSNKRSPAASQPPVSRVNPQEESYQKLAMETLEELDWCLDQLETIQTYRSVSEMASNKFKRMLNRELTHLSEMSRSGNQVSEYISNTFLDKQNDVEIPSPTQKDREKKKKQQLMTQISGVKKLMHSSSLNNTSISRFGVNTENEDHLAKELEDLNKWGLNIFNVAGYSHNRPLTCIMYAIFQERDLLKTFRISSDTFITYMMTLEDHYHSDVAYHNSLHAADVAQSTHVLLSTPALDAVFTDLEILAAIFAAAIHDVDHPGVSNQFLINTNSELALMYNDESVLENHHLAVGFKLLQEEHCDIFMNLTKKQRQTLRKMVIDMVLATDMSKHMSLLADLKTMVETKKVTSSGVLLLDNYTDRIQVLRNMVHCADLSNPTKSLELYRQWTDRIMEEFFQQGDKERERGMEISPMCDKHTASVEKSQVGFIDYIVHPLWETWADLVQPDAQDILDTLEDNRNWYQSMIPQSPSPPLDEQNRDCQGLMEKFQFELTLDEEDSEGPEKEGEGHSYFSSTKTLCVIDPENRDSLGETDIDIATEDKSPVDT
Chain of cGMP-inhibited 3',5'-cyclic phosphodiesterase 3A (Homo sapiens) (Q14432 whole entry): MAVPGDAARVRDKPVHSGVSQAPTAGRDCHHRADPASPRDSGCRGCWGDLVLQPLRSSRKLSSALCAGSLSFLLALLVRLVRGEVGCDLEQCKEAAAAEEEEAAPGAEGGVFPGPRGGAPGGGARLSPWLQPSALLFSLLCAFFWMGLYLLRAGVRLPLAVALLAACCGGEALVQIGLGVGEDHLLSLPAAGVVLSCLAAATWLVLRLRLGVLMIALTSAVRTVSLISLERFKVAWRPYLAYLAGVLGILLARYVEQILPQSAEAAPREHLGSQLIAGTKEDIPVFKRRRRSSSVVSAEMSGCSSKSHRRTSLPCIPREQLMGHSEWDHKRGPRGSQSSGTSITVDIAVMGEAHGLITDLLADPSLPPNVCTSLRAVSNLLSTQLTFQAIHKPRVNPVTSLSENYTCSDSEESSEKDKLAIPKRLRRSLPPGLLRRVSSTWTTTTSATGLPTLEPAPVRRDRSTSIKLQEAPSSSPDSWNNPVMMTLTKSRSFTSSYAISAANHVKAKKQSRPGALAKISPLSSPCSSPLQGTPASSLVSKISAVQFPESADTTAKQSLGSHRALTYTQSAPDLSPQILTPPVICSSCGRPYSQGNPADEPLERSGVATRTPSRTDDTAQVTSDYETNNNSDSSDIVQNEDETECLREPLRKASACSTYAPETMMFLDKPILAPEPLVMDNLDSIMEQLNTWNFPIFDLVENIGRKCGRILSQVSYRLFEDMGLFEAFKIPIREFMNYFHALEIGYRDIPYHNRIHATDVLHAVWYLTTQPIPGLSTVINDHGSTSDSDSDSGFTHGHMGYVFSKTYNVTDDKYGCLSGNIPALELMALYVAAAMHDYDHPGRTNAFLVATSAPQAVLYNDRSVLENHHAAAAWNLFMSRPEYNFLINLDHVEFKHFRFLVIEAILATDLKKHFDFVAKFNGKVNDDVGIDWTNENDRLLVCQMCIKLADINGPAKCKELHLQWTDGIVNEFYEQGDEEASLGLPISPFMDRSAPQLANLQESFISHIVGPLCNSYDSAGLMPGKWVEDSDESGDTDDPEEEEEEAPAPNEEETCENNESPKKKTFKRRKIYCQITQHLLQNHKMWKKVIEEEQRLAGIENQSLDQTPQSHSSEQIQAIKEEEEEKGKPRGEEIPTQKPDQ
T4 sequence (Q08499 whole entry): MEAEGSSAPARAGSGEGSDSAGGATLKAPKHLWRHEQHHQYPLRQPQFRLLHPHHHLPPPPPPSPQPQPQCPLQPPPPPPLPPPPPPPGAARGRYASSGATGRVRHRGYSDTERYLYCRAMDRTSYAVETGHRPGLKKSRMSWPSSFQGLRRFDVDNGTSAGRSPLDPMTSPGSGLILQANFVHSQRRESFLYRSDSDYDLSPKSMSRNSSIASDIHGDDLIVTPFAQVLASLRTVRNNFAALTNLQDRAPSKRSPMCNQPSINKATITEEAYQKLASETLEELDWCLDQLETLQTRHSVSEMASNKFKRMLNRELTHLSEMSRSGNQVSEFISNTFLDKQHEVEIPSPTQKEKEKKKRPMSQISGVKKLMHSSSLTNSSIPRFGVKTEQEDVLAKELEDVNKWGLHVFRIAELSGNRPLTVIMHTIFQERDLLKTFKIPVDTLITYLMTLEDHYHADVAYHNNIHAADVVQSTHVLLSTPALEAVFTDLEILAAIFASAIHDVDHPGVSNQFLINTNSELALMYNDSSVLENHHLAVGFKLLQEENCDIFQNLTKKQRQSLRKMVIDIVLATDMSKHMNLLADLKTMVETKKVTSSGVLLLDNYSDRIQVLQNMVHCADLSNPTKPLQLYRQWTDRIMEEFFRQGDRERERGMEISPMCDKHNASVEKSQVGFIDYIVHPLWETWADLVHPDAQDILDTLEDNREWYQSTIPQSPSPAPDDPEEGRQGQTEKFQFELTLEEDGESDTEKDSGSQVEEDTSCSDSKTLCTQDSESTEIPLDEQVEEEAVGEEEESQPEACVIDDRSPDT
T5 sequence (Q13946 whole entry, looked up): as the sequence (Q13946 whole entry) above
T5 sequence (Q9NP56 whole entry, looked up): as the sequence (Q9NP56 whole entry) above
Chain of Dual specificity calcium/calmodulin-dependent 3',5'-cyclic nucleotide phosphodiesterase 1A (Homo sapiens) (P54750 whole entry): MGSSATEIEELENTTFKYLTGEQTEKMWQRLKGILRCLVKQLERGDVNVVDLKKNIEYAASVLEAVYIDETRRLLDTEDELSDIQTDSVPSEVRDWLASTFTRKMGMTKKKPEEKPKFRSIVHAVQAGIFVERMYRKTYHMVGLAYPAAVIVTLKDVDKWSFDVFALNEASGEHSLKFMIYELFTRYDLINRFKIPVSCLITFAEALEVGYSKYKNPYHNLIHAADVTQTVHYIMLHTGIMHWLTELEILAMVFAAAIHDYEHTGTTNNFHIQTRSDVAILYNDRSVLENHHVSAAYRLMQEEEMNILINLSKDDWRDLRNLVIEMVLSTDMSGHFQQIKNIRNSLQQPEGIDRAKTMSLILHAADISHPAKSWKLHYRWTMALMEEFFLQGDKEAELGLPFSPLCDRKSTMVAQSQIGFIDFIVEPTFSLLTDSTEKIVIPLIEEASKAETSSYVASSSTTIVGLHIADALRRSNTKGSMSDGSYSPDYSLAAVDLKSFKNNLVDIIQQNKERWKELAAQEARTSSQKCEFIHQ
Chain of High affinity cAMP-specific and IBMX-insensitive 3',5'-cyclic phosphodiesterase 8A (Homo sapiens) (O60658 whole entry): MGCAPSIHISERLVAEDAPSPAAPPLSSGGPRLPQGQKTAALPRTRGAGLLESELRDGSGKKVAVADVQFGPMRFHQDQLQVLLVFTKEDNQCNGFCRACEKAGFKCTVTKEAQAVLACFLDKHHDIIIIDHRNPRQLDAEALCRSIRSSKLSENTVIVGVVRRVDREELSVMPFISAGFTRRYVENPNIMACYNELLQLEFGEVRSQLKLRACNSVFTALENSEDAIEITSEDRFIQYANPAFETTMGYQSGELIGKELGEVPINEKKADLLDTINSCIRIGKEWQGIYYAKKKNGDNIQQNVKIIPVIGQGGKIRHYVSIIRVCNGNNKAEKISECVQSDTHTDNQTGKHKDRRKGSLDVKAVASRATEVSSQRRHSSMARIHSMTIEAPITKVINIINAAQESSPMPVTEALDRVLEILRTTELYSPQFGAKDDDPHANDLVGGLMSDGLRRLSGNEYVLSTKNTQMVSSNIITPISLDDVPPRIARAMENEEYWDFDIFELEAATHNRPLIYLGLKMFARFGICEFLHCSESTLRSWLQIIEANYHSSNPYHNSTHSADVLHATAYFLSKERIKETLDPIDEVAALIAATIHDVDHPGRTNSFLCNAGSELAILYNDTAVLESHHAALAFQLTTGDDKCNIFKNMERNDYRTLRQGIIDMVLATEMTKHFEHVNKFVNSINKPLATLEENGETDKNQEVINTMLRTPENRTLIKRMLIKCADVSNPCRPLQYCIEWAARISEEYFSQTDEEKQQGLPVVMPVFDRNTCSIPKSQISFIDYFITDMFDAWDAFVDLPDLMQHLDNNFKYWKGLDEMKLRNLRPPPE

Broadly, the inhibition is the relative decrease from the control value, in per cent. In the case of `COc1ccc(C2CNC(=O)C2)cc1OC1CCCC1` (stereo not given) [ROLIPRAM], the Activity entry with Mus musculus [1] and in the series with Mus musculus [4] was “Toxic” throughout. Moreover, the inhibition in series [2] was 3.1%; in series [3], 9.42%.
The IC50 is the concentration needed to halve the response being measured. `O=[N+]([O-])c1cc(Cl)ccc1Sc1ccncc1`: the concentration for half-maximal inhibition (IC50) in [5] turned out to be 13.9 µM; in [8], 4.4 µM; in series [10] it was 3 µM; in series [12] it was 0.72 µM. The outcome in the series with SH-SY5Y [6] was Active. The inhibition in series [2] is 91%; in [7] it was 76%; in series [9], 74%; in series [3], 33%; in series [13], 77%. Further, the inhibition result with Astrocyte [11] and in the series on Microglia was “Active” each time.
On to `Br.OCC/N=c1/nc(-c2ccccc2)n(-c2ccccc2)s1`, for which, in the series on Mus musculus [14], the Activity entry is listed as “Non-toxic”. Besides, at Phosphodiesterase 7 [15], the IC50 worked out at 1.11 µM.
Turning to `O=[N+]([O-])c1ccc(Sc2ccccn2)c(Cl)c1`, the result with SH-SY5Y [6] was Active. Also, the inhibition was found to be 69% in [2]; 39% in [7]; 24% in series [9]; 44% in series [3]; 35% in series [13]. In addition, the inhibition result in the series on Astrocyte [11], in the series on Microglia and with Astrocyte [16] was “Active” throughout. In addition, in series [12], the IC50 came to 1.29 µM.
As for `COc1cc(COC(=O)c2ccc(-c3ccccc3)o2)cc(OC)c1OC`, the Activity entry in the series with Mus musculus [14] is on record as “Non-toxic”. For the same compound, the IC50 against Phosphodiesterase 7 [15] was 5.17 µM.
As to `S=c1[nH]c2ccccc2c(=S)n1-c1ccccc1`, the Activity result in the series on Mus musculus [14] is on record as “Non-toxic”. The compound also registered an IC50 against Phosphodiesterase 7 [15] of 1.04 µM.
Take `Nc1ccc(Sc2ccc(Cl)cc2[N+](=O)[O-])cc1`: the IC50 in series [5] was determined as 3 µM; in [12], 0.37 µM. The Activity result in the series with Mus musculus [17] is “Non-toxic”. Moreover, the result in the series with SH-SY5Y [6] and in the series with SH-SY5Y [18] was Active. In addition, the inhibition in series [19] was found to be 57.5%; in series [2], 81%; in [7], 82%; in series [9] it was 7%; in series [3] it was 37%; in [20], 1.2%. The inhibition turned out to be 4% in series [13], 7% in [21], 28% in [22] and 36% in series [23]. The inhibition entry in the series with Astrocyte [11] and in the series with Microglia was “Active” each time. Also, the outcome on Phosphodiesterase 7 [24] was inactive.
With `O=[N+]([O-])c1ccc(Sc2ccncc2)c(Cl)c1`, the 50% inhibitory concentration (IC50) is 0.6 µM in series [5], 6.6 µM in series [8], 7.3 µM in series [10] and 0.18 µM in [12]. The result in the series on SH-SY5Y [6] was Active. For the same compound, the inhibition in [19] came to 29.4%; in series [2] it was 85%; in series [7] it was 94%; in series [9], 65%; in [3], 27%; in series [20] it was 2.4%. Also, the inhibition in [13] was 69%; in series [21] it was 1%; in series [22], 21%; in [23], 39%. Besides, the inhibition result with Astrocyte [11] and with Microglia was “Active” each time. On Phosphodiesterase 7 [24], the outcome was inactive.
Consider `O=C(Nc1c(Cl)cncc1Cl)c1ccc(OC(F)F)c(OCC2CC2)c1` [ROFLUMILAST], for which the Activity entry in the series on Mus musculus [1] and with Mus musculus [25] was “Toxic” throughout.

Values taken from ChEMBL document CHEMBL3352280, “Modulation of cAMP-specific PDE without emetogenic activity: new sulfide-like PDE7 inhibitors” (J Med Chem, 2014).
